Experimental data pooled from the literature.
Protocols differ between the studies behind these lines.
Target: Phosphatidylinositol 3-kinase C2 domain-containing subunit gamma (PIK3C2G, Homo sapiens, UniProt O75747)
Residues used in one study (O75747 1-1486): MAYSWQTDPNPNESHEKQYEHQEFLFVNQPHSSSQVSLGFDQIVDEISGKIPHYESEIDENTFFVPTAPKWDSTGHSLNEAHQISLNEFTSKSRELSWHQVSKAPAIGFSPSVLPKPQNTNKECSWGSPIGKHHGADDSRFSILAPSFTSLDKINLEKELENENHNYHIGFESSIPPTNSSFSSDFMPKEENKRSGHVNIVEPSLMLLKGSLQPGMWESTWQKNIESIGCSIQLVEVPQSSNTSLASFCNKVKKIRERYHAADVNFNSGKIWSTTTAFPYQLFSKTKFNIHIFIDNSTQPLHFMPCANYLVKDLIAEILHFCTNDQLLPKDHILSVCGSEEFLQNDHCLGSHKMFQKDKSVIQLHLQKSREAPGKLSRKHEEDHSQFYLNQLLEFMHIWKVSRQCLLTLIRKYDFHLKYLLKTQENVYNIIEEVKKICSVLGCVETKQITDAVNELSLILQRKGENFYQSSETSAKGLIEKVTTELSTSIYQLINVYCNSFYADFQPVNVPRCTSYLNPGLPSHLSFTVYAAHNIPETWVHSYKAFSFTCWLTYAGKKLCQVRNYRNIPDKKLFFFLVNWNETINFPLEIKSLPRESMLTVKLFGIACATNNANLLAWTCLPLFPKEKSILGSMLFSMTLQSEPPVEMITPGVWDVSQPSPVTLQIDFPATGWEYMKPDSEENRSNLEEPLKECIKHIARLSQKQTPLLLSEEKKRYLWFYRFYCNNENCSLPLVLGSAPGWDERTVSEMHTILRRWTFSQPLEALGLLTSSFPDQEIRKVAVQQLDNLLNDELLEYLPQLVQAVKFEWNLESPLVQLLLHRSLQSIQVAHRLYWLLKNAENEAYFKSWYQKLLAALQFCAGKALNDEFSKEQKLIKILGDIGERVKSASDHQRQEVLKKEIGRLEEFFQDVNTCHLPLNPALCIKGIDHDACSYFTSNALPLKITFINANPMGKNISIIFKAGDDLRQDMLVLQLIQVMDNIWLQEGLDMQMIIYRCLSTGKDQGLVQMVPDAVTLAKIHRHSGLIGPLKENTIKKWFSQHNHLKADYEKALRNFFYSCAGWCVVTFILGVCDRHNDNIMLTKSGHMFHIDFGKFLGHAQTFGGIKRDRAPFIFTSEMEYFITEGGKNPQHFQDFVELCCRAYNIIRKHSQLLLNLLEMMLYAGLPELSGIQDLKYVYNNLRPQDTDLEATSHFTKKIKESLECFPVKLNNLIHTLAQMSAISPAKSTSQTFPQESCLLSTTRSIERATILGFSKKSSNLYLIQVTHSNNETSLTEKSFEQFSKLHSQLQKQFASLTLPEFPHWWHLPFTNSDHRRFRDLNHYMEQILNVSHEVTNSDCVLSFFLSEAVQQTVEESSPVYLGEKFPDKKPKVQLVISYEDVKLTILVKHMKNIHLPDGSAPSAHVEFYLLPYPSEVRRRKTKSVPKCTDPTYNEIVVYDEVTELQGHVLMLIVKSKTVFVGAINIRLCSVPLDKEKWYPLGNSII

| SMILES | effect on | technique | concentration | remaining binding [%] |
| --- | --- | --- | --- | --- |
| N[C@H]1CCN(c2nccc(-c3cnn4ncccc34)n2)C1 | binding |  | 1 µM | 100 |
| CC1=C(C#N)C(c2ccc3c(c2)c(NC(=O)c2ccccc2C)nn3C)C(C#N)=C(C)N1 | cell-free assay | competition with immobilised ligand | 1 µM | 61 |
| O=C(NCCCN1CCOCC1)c1ccc(Nc2ncc(Cl)c(-c3ccc(Cl)s3)n2)cc1 | binding | competition with immobilised ligand | 1 µM | 100 |
| C[C@@H](c1cccc(C#N)c1)n1cc(Cl)cc(C(N)=O)c1=N | cell-free assay | competition with immobilised ligand | 1 µM | 84 |
| Nc1ncc2c(n1)-c1c([nH]c3ccc(C#CC4CC4)cc13)CCCC2 | binding | competition with immobilised ligand | 1 µM | 92 |
| N#CC1(c2ccccn2)CCN(Cc2cc(C(=O)N3CCCC3)c(=O)n3ccccc23)CC1 | cell-free assay | competition with immobilised ligand | 1 µM | 73 |
| COc1ccnn2ncc(-c3ccnc(N(C)C)n3)c12 | binding |  | 1 µM | 93 |
| O=C(NCC1CCOCC1)c1n[nH]cc1NC(=O)c1c(F)cccc1F | binding | competition with immobilised ligand | 1 µM | 100 |
| O=C(c1ccc(Nc2nccc(-c3cc4ccccc4s3)n2)cc1)N1CCC(N2CCCC2)CC1 | binding | competition with immobilised ligand | 1 µM | 100 |
| COc1cnc(Nc2cccc(S(N)(=O)=O)c2)nc1N1CCN(c2ccccc2)CC1 | binding | competition with immobilised ligand | 1 µM | 79 |
| C[C@H]1CCN(c2nccc(-c3cnn4ncccc34)n2)C1 | binding |  | 1 µM | 79 |
| O=C(NCCCN1CCOCC1)c1ccc(Nc2nccc(-c3cc4ccccc4s3)n2)cc1 | binding | competition with immobilised ligand | 1 µM | 68 |
| CN(C)c1nccc(-c2cnc3ncccn23)n1 | binding |  | 1 µM | 51 |
| COc1cnc(Nc2cccc(S(N)(=O)=O)c2)nc1N1CCN(c2ccccc2)C(=O)C1 | binding | competition with immobilised ligand | 1 µM | 54 |
| CCS(=O)(=O)c1cc2cc(C[C@](O)(CC(C)(C)c3ccc(F)cc3C(N)=O)C(F)(F)F)[nH]c2cn1 | cell-free assay | competition with immobilised ligand | 1 µM | 100 |
| FC(F)(F)Oc1cccc(-c2cnc3ccc(-c4ccncc4)nn23)c1 | cell-free assay | competition with immobilised ligand | 5 µM | 34 |
| CNCc1ccccc1-c1csc([C@@H](C)Nc2nc(C)nc3cc(OC)c(OC)cc23)c1 | cell-free assay | competition with immobilised ligand | 1 µM | 59 |
| C=CC(=O)N1CCC(C(=O)NCC(=O)N2CCN(c3nc(-c4cnc(N)nc4C(F)F)nc(N4CCOCC4)n3)CC2)CC1 | binding | competition with immobilised ligand | 1 µM | 16 |
| COc1ccc2c(O[C@@H]3C[C@H]4C(=O)N[C@]5(C(=O)O)CC5/C=C\CCCCC[C@H](NC(=O)OC5CCCC5)C(=O)N4C3)cc(-c3csc(NC(=O)C(C)C)n3)nc2c1C (some centres unmarked) | cell-free assay | competition with immobilised ligand | 1 µM | 86 |
| CN(c1nccc(-c2cnn3ncccc23)n1)C1CC1 | binding |  | 1 µM | 99 |
